Molecules are shown by their SMILES. Calls of active or inactive are those of the source.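 Rule for the calls: active = half-maximal effective dose for blocking growth of human endothelial cells at most 100 µM; inactive = the rest.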

The test deals with HUVEC proliferation, viability ATP luminescence. Kind of test: growth suppression of umbilical vein endothelial cells – cell-based, HUVEC, ATP luminescence, dose response (AID 822).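 Note: cells exposed to compound for 72 h before the ATP read.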 The gist of the method: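 Test system: HUVEC; Input: 1250 HUVEC cells seeded per well; Doses: 0.039–20 µM, 0.2% DMSO; Evaluation: % viability versus median cell-only wells, EC50 from 4-parameter fit; Medium: EBM plus 2% FBS; Incubation: compound treatment 72 h, 37 °C; Signal: luminescent ATP measurement with CellTiter-Glo reagent; Plate: collagen-coated multiwell plates.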
The EC50 is the midpoint of the concentration-response curve. Consider `Cc1cccc(N2CCN(C(=O)c3ccc4nc(-c5ccco5)c(-c5ccco5)nc4c3)CC2C)c1` (centres undefined), for which the EC50 is 9.47 µM.

Turning to `Cn1c2ccccc2c(=O)c2c(=O)n(C3CCCCC3)c(-c3cccs3)nc21`, the concentration giving a half-maximal response (EC50) is 8.3 µM. With `Cc1ccc2c(C)ccc(O)c2n1` the figure was 7.33 µM; with `CC1CC(C)(C)CC2(C1)NC(=S)N(c1ccccc1)N2` (centres undefined), 12.3 µM. With `CCC(C)(C)NC(=O)C(c1ccc(C)o1)N(Cc1cccs1)C(=O)Cn1nnc2ccccc21` (centres undefined) the figure was 11.7 µM; with `CC1=C(C(=O)OCc2ccc3c(c2)OCO3)C(c2ccccc2)NC(=O)N1` (centres undefined), 14.1 µM; with `CC1CCC(C(=O)c2c(O)c3ccccc3oc2=O)CC1` (centres undefined), 7.71 µM. To `OC(COc1ccc(Cl)c2ccccc12)CN1CCN(c2ccccn2)CC1` (centres undefined) belongs 12.3 µM. In the case of `Cc1ccc(-c2csc3ncnc(Sc4nnc(CN5CCCCCC5=O)o4)c23)cc1`, the EC50 is 5.55 µM. In the case of `O=C(c1nn2c(C(F)(F)F)cc(-c3ccco3)nc2c1Br)N1CCCc2ccccc21`, the half-maximal effective concentration (EC50) was 14.8 µM.

Regarding `COc1ccc(-n2c(SCC(=O)Nc3sc4c(c3C#N)CCCC4)nnc2-c2ccc(O)cc2)cc1`, the 50% effective concentration (EC50) was 4.32 µM. To `Cc1ccc(S(=O)(=O)c2c(C)nn(C(C)(C)C)c2OC(=O)c2ccco2)cc1` belongs 12.1 µM. In the case of `Cc1cc(C)c2c(=O)n(CC(=O)NCCCN3CCN(c4ccccc4F)CC3)sc2n1`, the EC50 is 12.3 µM.

Turning to `O=C(CSc1ccc2c(c1)OCCO2)Nc1ccc(Cl)cn1`, the 50% effective concentration (EC50) was 5.53 µM. To `CCC(C)NC(=O)c1c(N)n(/N=C/c2ccccn2)c2nc3ccccc3nc12` (centres undefined) belongs 9.34 µM; to `CCOC(=O)C1=C(Cc2ccc(F)cc2)C(=O)c2ccccc2C1=O`, 13.6 µM. With `N=c1n(CCN2CCCCC2)c2ccccc2n1CC(O)c1cccc(Br)c1` (centres undefined) the figure was 9.51 µM; with `Brc1ccccc1OCCCn1cnc2ccccc21`, 13.2 µM. With `COc1ccccc1NC(=O)CC1C(=O)NCCN1C(=O)Nc1ccc(Cl)c(Cl)c1` (centres undefined) the figure was 10.8 µM. Consider `Cc1nc2c(-c3ccccc3)c(C)[nH]n2c(=O)c1Cl`, for which the EC50 is 10.5 µM. To `CCOC(=O)c1c(NC(=O)CCl)sc(C(=O)N(CC)CC)c1C` belongs 12.3 µM.

With `c1ccc(-c2nc(N3CCCCCC3)c3ccccc3n2)nc1`, the EC50 is 1.55 µM.

On to `Cc1cc(=O)[nH]c2ccc(Cl)cc12`, for which the EC50 is > 10 µM (inactive). With `COc1cc(-c2nnc(COc3ccc4cc(Br)ccc4c3)o2)cc(OC)c1OC` the figure was 12.1 µM.

Regarding `CC(=O)c1cccc(NC(=O)Nc2ccc3c(c2)N(C)C(=O)CS3)c1`, the EC50 was 9.94 µM. To `Cc1nn(CC(=O)Nc2ccc3c(c2)oc2ccccc23)c(=O)c2ccccc12` belongs 6.25 µM; to `CCn1cc(C(=O)NCc2ccc3c(c2)OCO3)c(=O)c2cc(F)c(N3CCN(C(=O)c4ccco4)CC3)cc21`, 10.4 µM.

Take `Cc1ccc2c(c1)NC(=O)C(CC(=O)NCCCN1CCN(c3cc(Cl)ccc3C)CC1)O2` (centres undefined): the EC50 was 7.12 µM. To `CCOC(=O)C1=C(N)n2c(s/c(=C/c3ccco3)c2=O)=C(C(=O)OC)C1c1ccco1` (centres undefined) belongs 5.98 µM; to `Cc1cccc(C)c1N1CCN(c2ccc3nnc(C(F)(F)F)n3n2)CC1`, 5.78 µM; to `O=C1CSC(=S)N1Cc1cccnc1`, 19.2 µM. With `CC1(C)Nc2ccc(O)cc2-c2c1ssc2=S` the figure was 4.58 µM; with `O=C1CCCc2c1[nH]c1ccc(Br)cc21`, > 10 µM (inactive); with `Cn1nc(C(C)(C)C)cc1C(=O)NCc1ccc(N2CCCC2=O)cc1`, 16 µM. To `CCCSc1nc2c(cnn2-c2ccc(C)cc2)c(=O)[nH]1` belongs 5.19 µM; to `CC(=O)C(C(C)=O)c1c(Cl)c(O)c(O)c2c(C(=O)c3ccccc3)coc12`, 5.38 µM. Turning to `CCOc1cc(S(=O)(=O)N2CC=C(c3ccc(F)cc3)CC2)c(OCC)cc1-n1cnnn1`, the EC50 was 20 µM.

As to `O=C(c1ccc(F)cc1)C(CN1CCOCC1)c1ccccc1` (centres undefined), the EC50 was 5.11 µM. To `CCc1ccc2c(c1)/C(=C/C(=O)c1cccs1)C(=O)N2` belongs 7 µM; to `CC(=O)Oc1ccc(N(C(C)=O)S(=O)(=O)c2cccs2)c2ccccc12`, 9 µM.

Consider `COc1ccccc1-c1nnc2n1N=C(c1ccc(O)c(O)c1)CS2`, for which the EC50 is 0.847 µM. With `COc1cccc(-c2cc(C(=O)Nc3cc(C)n(Cc4ccc(Cl)cc4)n3)no2)c1`, the EC50 is 12.3 µM.

Consider `COc1ccc(-n2nnnc2S(=O)(=O)CC(=O)N2CCCCC2)cc1`, for which the EC50 is 7.76 µM. To `Cc1ccc2[nH]c3c(c2c1)CCC3=O` belongs 14.7 µM. To `CCN(CC)c1ccc2c(c1)oc(=O)c1c(Cl)cc(=O)oc12` belongs 2.05 µM; to `O=C(Nc1nnc(-c2ccc3c(c2)CCCC3)o1)c1ccc(Cl)cc1Cl`, 2.25 µM; to `N#Cc1c(NCCN)nc(NCc2ccccc2)c2c1CCN(Cc1ccccc1)C2`, 13.3 µM.

Turning to `Cc1cccc(-c2nc(CN3CCCC(C(=O)NC4CCC(C)CC4)C3)c(C)o2)c1` (centres undefined), the EC50 is 11.6 µM. With `Cn1cc(SCC(=O)Nc2nc3ccccc3s2)c2ccccc21` the figure was 6.29 µM. With `CCOc1ccc2nc(NC(=O)CN3CCC(n4nnc5cc(F)ccc54)CC3)sc2c1` the figure was 8.42 µM. As to `O=S1(=O)C=C(Sc2nnc(-c3ccccc3)o2)c2ccccc21`, the EC50 was 4.25 µM. With `COC(=O)c1ccc2c(=O)n(Cc3ccco3)c(SCC(=O)Nc3ccc(C)c(Cl)c3)nc2c1` the figure was 9.21 µM. Turning to `CCCOC(=O)c1ccc(Oc2cn[nH]c2-c2ccc(OC)cc2O)cc1`, the EC50 is 12.3 µM. With `COc1cc2nc(NCCCN3CCN(C)CC3)n3nc(-c4ccccc4)nc3c2cc1OC` the figure was 10.5 µM; with `CCOC(=O)c1cnc(-n2nc(C)cc2C)nc1NCCc1ccccc1`, 12.7 µM. With `Oc1ccc(Cl)cc1-c1cc(-c2ccco2)[nH]n1` the figure was 13.7 µM; with `Cc1cccc(CS(=O)(=O)c2nnc([C@H](Cc3ccccc3)NC(=O)OC(C)(C)C)o2)c1`, 9.97 µM; with `CSc1nc2c(cnn2-c2ccc(C)c(C)c2)c(=O)[nH]1`, 17.8 µM. With `CC(=O)Nc1ccc(S(=O)(=O)N2CCN(c3nc(NC4CCCC4)c4ccccc4n3)CC2)cc1` the figure was 4.96 µM; with `COC(=O)COc1ccc(S(=O)(=O)NCCC2=CCCCC2)cc1Cl`, 9.76 µM. Turning to `Cc1cccc(N2CCN(C(=O)Cn3sc4nc(C)cc(C)c4c3=O)CC2C)c1` (centres undefined), the EC50 was 12.4 µM. To `CC1CCc2sc3nc(N4CCN(CCO)CC4)n4ncnc4c3c2C1` (centres undefined) belongs 19.6 µM.

Consider `CCCCCCOC(=O)C(C#N)c1nc2ccccc2nc1N1CCN(C)CC1` (centres undefined), for which the EC50 is 10 µM. To `COc1ccc(NC(=O)c2ccccc2NC(=O)COc2ccccc2)cc1` belongs 11.2 µM; to `COc1ccc2nc(NC(=O)CSC3=NCCS3)sc2c1`, 4.95 µM; to `c1cc2c3c(cccc3c1)NC1(CCCCCC1)N2`, > 10 µM (inactive).

`CCc1cc(-c2[nH]ncc2-c2ccc3c(c2)OCO3)c(O)cc1O`: the EC50 is 7.97 µM.

As for `CCOc1ccccc1-n1c(CN2CCN(C(=O)c3ccco3)CC2)nc2ccccc2c1=O`, the EC50 is 12.3 µM. With `COc1ccc2nc(Nc3nc(CSc4nnnn4-c4ccccc4)cc(=O)[nH]3)nc(C)c2c1` the figure was 4.49 µM; with `CCc1ccc(-c2nc(CN3CCC(C(=O)NCc4ccc(F)cc4)CC3)c(C)o2)cc1`, 5.89 µM; with `Nc1c(C(=O)NCc2ccccc2)nnn1Cc1cccc(Cl)c1`, 13.9 µM. To `CCN(CC)CC(=O)Nc1ccc(-c2nc3cc(NC(=O)CN(CC)CC)ccc3o2)cc1` belongs > 10 µM (inactive). With `COCCCn1[nH]c2c3c(ccc2c1=O)C(=O)c1ccccc1C3=O` the figure was 4.66 µM; with `Cc1nn2c(NCCCN(C)C)c3c(nc2c1-c1ccccc1)CCC3`, 12.2 µM; with `N#Cc1nc(COc2ccc(-c3ccccc3)cc2)oc1NCCCN1CCOCC1`, 10.6 µM. `Cc1cc2c(N=O)c(NO)ccc2[nH]1`: the EC50 was 5.96 µM. To `CCOC(=O)c1cc2c(N)c(C(=O)c3cc(C#N)c(SC)nc3C)sc2nc1C` belongs 5.27 µM. `C#CCn1c(=NC(=O)c2ccc(Br)s2)sc2cccc(OC)c21`: the EC50 is 12.2 µM. On to `COC(=O)c1ccc2c(=O)n(Cc3ccco3)c(SCC(=O)Nc3ccccc3Cl)nc2c1`, for which the EC50 was 4.94 µM. With `c1ccc(-c2nc3nonc3nc2-c2ccccc2)cc1` the figure was 3.46 µM; with `CCCCS(=O)(=O)/C=C\C=C/S(=O)(=O)CCCC`, 5.04 µM; with `COc1cc(NC(=O)Nc2cccc(Cl)c2)c(OC)cc1NC(=O)CN1CCCCC1`, 5.49 µM. With `CC(C)CC[n+]1ccn(C2=C([O-])c3ccccc3C(=O)/C2=N\S(=O)(=O)c2ccccc2)c1` the figure was 5.38 µM; with `Cc1cc(/C=N/n2cnnc2)c(C)n1-c1ccc(OCc2ccc(Cl)cc2Cl)cc1`, 4.39 µM. With `Cc1ccc(C)c(C(C)NC(=O)C2C3CCC(O3)C2C(=O)O)c1` (centres undefined) the figure was 16.3 µM. Consider `COC(=O)CS(=O)(=O)c1nnc([C@H](Cc2ccccc2)NC(=O)OC(C)(C)C)o1`, for which the EC50 was 8.85 µM. On to `CCn1c(=N)n(CC(=O)C23CC4CC(CC(C4)C2)C3)c2ccccc21`, for which the EC50 was 8.77 µM.

Regarding `CCOC(=O)N1CCc2c(sc(NC(=O)c3ccc(S(=O)(=O)N4CCCC4)cc3)c2C#N)C1`, the EC50 was 17.5 µM. With `CCCCCCn1c(O)c(C=NC2CCCCC2N)c(=O)[nH]c1=O` (centres undefined) the figure was 9.15 µM; with `CC(=O)Nc1ccc(NC2=Nc3ccccc3N3C2=Nc2c(c(C)nn2-c2ccccc2)C3c2ccccc2)cc1` (centres undefined), 15.8 µM; with `Cc1ccccc1-c1nc(CN2CCC(C(=O)NCCC3=CCCCC3)CC2)c(C)o1`, 6.73 µM. Turning to `CCOc1cc(/C=C\c2[nH]c(=O)[nH]c(=O)c2[N+](=O)[O-])ccc1OC(C)CC` (centres undefined), the EC50 was 4.12 µM. With `O=C1NCCCC2c3cc(O)c4ccccc4c3OC12N1CCCCC1` (centres undefined) the figure was 3.25 µM; with `Cc1nc2sccn2c(=O)c1CCN1CCC(=C(c2ccc(F)cc2)c2ccc(F)cc2)CC1`, 8.98 µM.

The values above are taken from PubChem BioAssay AID822 (SRMLSC, 2007).
